Laboratory results reported in ChEMBL document CHEMBL4513216, “Probing the Open Global Health Chemical Diversity Library for Multistage-Active Starting Points for Next-Generation Antimalarials” (ACS Infect Dis, 2020).

Experiment: Toxicity liver stage against HepG2, at 10uM
Type: cell-based
Design: test concentration 10 uM, cell line HepG2-A16-CD81EGFP
Conditions: human, HepG2-A16-CD81EGFP cells; read-out: INHIBITION
Method in brief: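 Uninfected HepG2-A16-CD81EGFP cells, 3 × 10^3 per well, 1536-well, plated on prespotted compound at 10 μM final, parasite-free screening media added to match infected plates; puromycin 10 μM positive, DMSO 0.5% negative; run in parallel with 48 h PbLuc assay at 37 °C, 5% CO2; viability by CellTiter-Glo luminescence, normalized to controls.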

Structure (SMILES)	cytotoxicity at 10 µM
O=C(CNC(=O)c1c(F)cccc1Cl)Nc1ccc(F)cn1	8.46%
O=C(NCC1CC1)c1cc2c(s1)CCN2c1ncccn1	-101%
Cc1nccc(C2CN(S(=O)(=O)N(C)C)C2)n1	-5.44%
Cc1ccc(N2CCC3(CC2)CC(OCC(C)C)C3)nn1	-121%
O=C(NC[C@@H]1CCCO1)c1ccc(S(=O)(=O)N[C@@H]2CCNC2)cc1	-42.2%
CC(C)=CCN1C(=O)[C@@H]2CC[C@H]1CN(c1ncccn1)C2	9.14%
Cc1cc(Br)oc1C(=O)N1CCC(N(C)C)CC1	-4.71%
Cc1ccc(C2CN(c3nnc(C(F)F)s3)CCO2)c(C)c1 (configuration not stated)	3.28%
CSCCC(=O)N1CCc2c(ncnc2N2CCOCC2)C1	-4.88%
CCOc1cccc(C2CC(=O)NCc3nc(N)sc32)c1 (configuration not stated)	-9.23%
CCC(NC(=O)NCc1cc(Cl)ccc1OC)c1noc(C)n1 (configuration not stated)	4.06%
Cn1ccnc1-c1noc(NCc2ccc(Br)cc2)n1	-4.32%
Cc1ccc(C(C(=O)NC(C)(C)CN2CCCC2)N(C)C)cc1 (configuration not stated)	-6.93%
O=c1ccc2c(n1Cc1cccnc1)CCC(NCc1cccnc1)C2 (configuration not stated)	19.2%
Cc1cc(Br)c(O)c(C(=O)N2CCC(CN3CCCCCC3)CC2)c1	8.29%
Cc1noc(C)c1CN(C)C(=O)c1nc(N2CCCC2)ncc1Cl	-41.6%
Cc1nc2cc(C(=O)N(CCC#N)CC3CCCO3)ccc2[nH]1 (configuration not stated)	-0.58%
Cn1ccnc1CN1CCC2(CC(=O)N(c3ccccn3)C2)C1 (configuration not stated)	-74.6%
CC(=O)N1CCC2(CC1)CN(C(=O)c1ccc3c(c1)OCO3)C2	6.71%
O=C(c1cccc(F)c1)N1CCC2(CC1)CC(N1CCOCC1)C2	-8.02%
O=c1[nH]c(NCCCO)nc2c1C1(CCCC1)Cc1ccccc1-2	8.79%

Structure (SMILES)	cytotoxicity at 10 µM
CN1CCN(c2ncnc3c2CCN(c2ncc(F)cn2)CC3)CC1	7.61%
Cc1ccc(CN2CCCn3cnc(COCC4CC4)c3C2)o1	8.82%
Cc1ccc(S(=O)(=O)NCCCN2CCC(O)CC2)c(F)c1	4.24%
CC(C)NC(=O)c1nnn(-c2cccc(F)c2)c1C1CC1	-0.0198%
CCC1CCCN(S(=O)(=O)c2cnn(C)c2)C1 (configuration not stated)	12.9%
CS(=O)(=O)N1C[C@@H]2COC[C@@H](CC(=O)N3CCCCO3)[C@@H]2C1	10.6%
CO[C@@H]1CC[C@@H](N(C)C(=O)c2cn3cc(C)ccc3n2)[C@H]1O	0.91%
O=C(C1CC1)N1CCC(O)(CN2CCN(c3ccccc3)CC2)C1 (configuration not stated)	-3.3%
O=C(CN1CCCC1Cn1cncn1)Nc1ccnn1C1CCCC1 (configuration not stated)	-1.07%
COc1ccc(-c2ccc(C(=O)NS(C)(=O)=O)c(F)c2)cc1	5.7%
Fc1cnc(N2CCCC3(COCCN(c4nccs4)C3)C2)nc1 (configuration not stated)	1.43%
Cc1cc(NCC2(O)CCOCC2)nc2ccccc12	-8.98%
Cc1nc2sc(C(=O)N3CCNC(=O)C3)c(C)c2c(=O)[nH]1	4.13%
CN(C)C(=O)CO[C@H]1CO[C@@]2(CCN(S(C)(=O)=O)C2)C1	-106%
CCN(C)c1ccc(C(=O)N(CCOC)Cc2ccccn2)cc1	-3.96%
Cc1cc2ccccc2n1CCC(=O)N1CCCC2(CC1)CNC(=O)O2 (configuration not stated)	3.5%
CC(C)c1cc(N2CCC(NS(C)(=O)=O)CC2)n2nccc2n1	0.324%
CCn1c(CN2CCCN(C(=O)OC)CC2)nc2c(F)cccc21	-8.6%
Cn1nnc2c1CCN(Cc1nccs1)C2COCc1ccccc1 (configuration not stated)	-2.01%
CCCNC(=O)c1cnc(N(C)C)nc1COC	3.17%
CCn1c(N)nc2cc(C(=O)NCCCc3ccccn3)cnc21	-7.38%

Structure (SMILES)	cytotoxicity at 10 µM
Cc1nc(C2CCCN(C(=O)c3ccco3)C2)no1 (configuration not stated)	0.529%
Cc1cc(C)cc(OCCN2CCn3c(C)nnc3C2)c1	-9.08%
CC(CCc1ccccc1)N1CCC(C(=O)Nc2ccccn2)CC1 (configuration not stated)	13.5%
CCc1c(C)nc(C)nc1N1CCC(NCCSc2nnnn2C)CC1	-15.9%
NCC1CCCN(c2nc(-c3ccccc3)nc3c2CCNCC3)C1 (configuration not stated)	-10.3%
CC(=O)N1[C@H](CN(C)C)C[C@@H]2CN(C(=O)c3cncc(C)c3)CC[C@@H]21	3.76%
CC(NC(=O)NCC(C)(C)O)c1ccc(-c2ccncc2)cc1 (configuration not stated)	7.15%
CCN(CC)CCn1cnc(-c2ccccc2)c1-c1ncc[nH]1	4.03%
COCC(=O)N1CCC2(CC1)CC(N1CCN(C)CC1)CO2 (configuration not stated)	-1.25%
CCc1nc(C)c(C(=O)N2CCCC(c3noc(C)n3)C2)s1 (configuration not stated)	5.82%
Cc1nccn1Cc1nnc(C2CCCN(Cc3cccnc3)C2)n1C (configuration not stated)	-6.15%
CCn1nc(C)c(CNC(=O)c2cn(CC3CCCO3)nn2)c1C (configuration not stated)	-2.34%
CCN1CCCCC1C(=O)Nc1cccc(-c2nnc[nH]2)c1 (configuration not stated)	4.03%
Cc1ccccc1-c1noc(CN2CCn3c(nnc3C3CC3)C2)n1	-7.64%
CCCn1nccc1NC(=O)c1ccc(Cl)c(N2CCNC2=O)c1	-5.07%
c1cnc(N2CCCC(c3cncc(-n4ccnc4)n3)C2)nc1 (configuration not stated)	-11.8%
Cc1csc(CNC(=O)Nc2ccc3c(c2)OCO3)n1	-15.7%
CN(CCn1cccn1)S(=O)(=O)c1ccc(C#N)cc1	-4.81%
CCc1nc(CNCC2CCCN2c2cccnn2)cs1 (configuration not stated)	-7.69%
Cc1oc(-c2ccco2)nc1CN1CCc2cnc(C(C)C)nc2C1	0.0371%
CS(=O)(=O)N1CCCC12CCCN(S(=O)(=O)c1cc(F)cc(F)c1)C2 (configuration not stated)	10.9%

Structure (SMILES)	cytotoxicity at 10 µM
CC(=O)N1CCN(CCOc2ccc(F)cc2)CC(C(N)=O)C1 (configuration not stated)	-38.9%
CC(C)[C@H]1COC(=O)N1Cc1nccn1C1CC1	-15.4%
Cc1nc2ccnn2c(C)c1CCC(=O)N1CCN2CCCCC2C1 (configuration not stated)	-8.82%
Cc1cccc(COc2ccccc2C(=O)N2CCC(C(N)=O)CC2)c1	-7.08%
Cc1ccc(NC(=O)CN(C)C(=O)c2ccc(-n3cccc3)nc2)nc1	12.4%
Cc1nonc1CN(C)Cc1cnn(-c2ccc(F)cc2)c1	-16.3%
O=C1CCC2(CCN(Cc3ccc(F)cc3)CC2)N1Cc1ccccc1	-1.63%
O=C(c1cocn1)N1CC[C@H]2OCC[C@@]2(COc2ncccc2F)C1	-127%
CN(CCSc1nncn1C(C)(C)C)c1ccccc1	24%
CCN1CCC2(COCc3c(C)nc(N(C)C)nc32)C1 (configuration not stated)	5.76%
CC(C)OCCC(=O)Nc1ncn(CC(=O)N2CCCCCC2)n1	-1.61%
O=C(NCC1CC1)C1CCC2(CCNCC2)C1 (configuration not stated)	1.91%
COc1cc(CNc2nc3c(c(=O)[nH]2)CCNC3)cc(OC)c1OC	4.72%
Cc1nc2n(n1)CCN(S(=O)(=O)c1ccc(OC(F)(F)F)cc1)C2	-5.86%
Cc1ccc(CN2CCN(Cc3cc(C)n[nH]3)CC2CCO)cc1 (configuration not stated)	1.13%
CC(C)Cn1cnc(S(=O)(=O)NCCc2nnc3ccccn23)c1	6.48%
CCC1=N[C@@]2(CC[C@@H]3CN(Cc4ccc(F)cc4)C[C@@H]32)C(=O)N1C	-106%
CCCc1cc(=O)[nH]c2nnc(SCC(N)=O)n12	13.8%
COCC(C)(CCO)NC(=O)Nc1cccc(Br)c1C (configuration not stated)	10.5%
